Source: ChEMBL document CHEMBL1255444, “In vitro antibacterial activities of JNJ-Q2, a new broad-spectrum fluoroquinolone” (Antimicrob Agents Chemother, 2010)
Values after ≈ are worked out from the molar mass of the structure shown.

Experiments:
Assay type in all cases: functional
Streptococcus pneumoniae [1] = experiment: Antibacterial activity against Streptococcus pneumoniae isolate OC6608 assessed as log reduction in bacterial growth at 4 times MIC measured at 24 hrs by time-kill assay
Outline: (§1)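 Drug was diluted from 50× stocks made in water or acidified water. Samples were taken at 6 and 24 h and serially diluted onto TSA-5% sheep blood plates. Plates were incubated 20–24 h at 37°C in 5% CO2 before counting CFU. Log10 titer change is given relative to the starting inoculum.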

[2] = system: Staphylococcus epidermidis; experiment: Antibacterial activity against methicillin-susceptible Staphylococcus epidermidis by broth microdilution method
[3] = system: Staphylococcus epidermidis; experiment: Antibacterial activity against methicillin-resistant Staphylococcus epidermidis by broth microdilution method
[4] = Antibacterial activity against Streptococcus sp. group C by broth microdilution method
Outline: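 MICs by broth microdilution following CLSI M07-A7 in cation-adjusted Mueller-Hinton medium, using isolates from the J&JPRD culture collection. CLSI quality control strains were included as appropriate.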

Streptococcus pneumoniae [5] = experiment: Antibacterial activity against Streptococcus pneumoniae isolate OC7189 by broth microdilution method
Outline: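 CLSI M07-A7 broth microdilution MIC. Medium was cation-adjusted Mueller-Hinton broth. For S. pneumoniae it was Mueller-Hinton supplemented with 5% lysed horse blood. CLSI quality-control strains were included as appropriate.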

Streptococcus pneumoniae [6] = experiment: Antibacterial activity against Streptococcus pneumoniae isolate OC7376 assessed as log reduction in bacterial growth at 4 times MIC measured at 24 hrs by time-kill assay; outline: as §1
Streptococcus pneumoniae [7] = experiment: Antibacterial activity against Streptococcus pneumoniae isolate OC6790 assessed as log reduction in bacterial growth at 2 times MIC measured at 24 hrs by time-kill assay; outline: as §1
Staphylococcus aureus [8] = experiment: Antibacterial activity against methicillin-resistant Staphylococcus aureus isolate OC11696 assessed as log reduction in bacterial growth at 4 times MIC measured at 24 hrs by time-kill assay
Outline: (§2)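 Overnight MRSA cultures were diluted into fresh cation-adjusted Mueller-Hinton broth to about 5 × 10^6 CFU/ml. […] Samples were plated serially diluted on trypticase soy agar, and CFU were counted after 20-24 h at 37°C. Value is the log10 decrease at 24 h from the starting inoculum; detection limit 100 CFU.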

Staphylococcus aureus [9] = experiment: Antibacterial activity against methicillin-resistant Staphylococcus aureus isolate OC12501 assessed as log reduction in bacterial growth at 4 times MIC measured at 24 hrs by time-kill assay; outline: as §2
Staphylococcus aureus [10] = experiment: Antibacterial activity against methicillin-resistant Staphylococcus aureus isolate OC8530 harboring gyrA S84L and parC I143V mutant gene assessed as log reduction in bacterial growth at 2 times MIC measured at 24 hrs by time-kill assay
Outline: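 Time-kill in cation-adjusted Mueller-Hinton broth. […] Samples were taken up to 24 h, serially diluted onto TSA and counted after 20–24 h at 37°C. Result is log10 decrease at 24 h from the starting inoculum; detection limit 100 CFU.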

Staphylococcus aureus [11] = experiment: Antibacterial activity against methicillin-resistant Staphylococcus aureus isolate OC4222 harboring gyrA S84L and parC S80F mutant gene assessed as log reduction in bacterial growth at 4 times MIC measured at 24 hrs by time-kill assay; outline: as §2
Staphylococcus aureus [12] = experiment: Antibacterial activity against methicillin-resistant Staphylococcus aureus isolate OC8525 harboring wild type quinolone resistance-determining region by agar dilution method
Outline: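 CLSI agar dilution MIC on cation-adjusted Mueller-Hinton medium. These were the MIC values used for the resistance studies, and CLSI quality-control strains were included as appropriate.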

COc1c(N2CCC/C(=C(\F)CN)C2)c(F)cc2c(=O)c(C(=O)O)cn(C3CC3)c12 [ACORAFLOXACIN]
deltalog10CFU/ml (Streptococcus pneumoniae [1]): 7.1
MIC50 [2]: 0.015 µg/mL (≈ 0.0358 µM)
MIC90 [2]: 0.015 µg/mL (≈ 0.0358 µM)
MIC50 [3]: 0.12 µg/mL (≈ 0.286 µM)
MIC90 [3]: 0.25 µg/mL (≈ 0.596 µM)
MIC50 [4]: 0.008 µg/mL (≈ 0.0191 µM)
MIC90 [4]: 0.015 µg/mL (≈ 0.0358 µM)
MIC (Streptococcus pneumoniae [5]): 0.015 µg/mL (≈ 0.0358 µM)
deltalog10CFU/ml (Streptococcus pneumoniae [6]): 6.3
deltalog10CFU/ml (Streptococcus pneumoniae [7]): 7.2
deltalog10CFU/ml (Staphylococcus aureus [8]): 6.5
deltalog10CFU/ml (Staphylococcus aureus [9]): 6.2
deltalog10CFU/ml (Staphylococcus aureus [10]): 6.3
deltalog10CFU/ml (Staphylococcus aureus [11]): 4.2
MIC (Staphylococcus aureus [12]): 0.012 µg/mL (≈ 0.0286 µM)
